IDH1 R132H inh – inhibitors of IDH1 R132H reductase, primary screen, biochemical, plate reader, single point | AID 624101, 2012 | hit rate 0.18% among 70,000 | Isocitrate dehydrogenase [NADP] cytoplasmic (Homo sapiens), O75874 | diaphorase/resazurin fluorescence, 60 min | inhibition, % at 10 µM; in the data active = inhibition above about 34%; inconclusive = no clear call, values can overlap the other calls; inactive = below about 11%
Target sequence (O75874 whole entry R132H): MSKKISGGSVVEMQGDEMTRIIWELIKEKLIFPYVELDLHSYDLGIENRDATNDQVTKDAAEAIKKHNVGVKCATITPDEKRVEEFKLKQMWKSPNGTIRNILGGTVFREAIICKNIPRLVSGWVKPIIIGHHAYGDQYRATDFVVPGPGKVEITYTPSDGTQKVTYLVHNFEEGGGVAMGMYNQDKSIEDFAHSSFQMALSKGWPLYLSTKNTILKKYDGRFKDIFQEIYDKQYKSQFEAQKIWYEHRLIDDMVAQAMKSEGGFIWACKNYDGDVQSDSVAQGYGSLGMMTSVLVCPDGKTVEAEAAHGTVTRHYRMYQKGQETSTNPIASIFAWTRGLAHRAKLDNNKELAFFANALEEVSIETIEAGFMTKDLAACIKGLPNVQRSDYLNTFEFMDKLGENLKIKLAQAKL
GASC1 inh – inhibitors of GASC-1 (KDM4C) histone demethylase, primary screen, biochemical, single concentration HTS. Lysine-specific demethylase 4C (Homo sapiens), Q9H3R0. GST-KDM4C 2-372, H3K9me3 peptide, LANCE TR-FRET. inhibition, % at 12.5 µM. hit rate 0.15% among 96,000. AID 720574, 2013;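 active = mean replicate inhibition above about 25%, with at least 55% of replicates also reaching it, limit read from the data, passing the limit was not always enough; inconclusive = only one of those two conditions met; inactive = neither condition met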
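Test system: N-terminal GST-fused human GASC-1 (KDM4C) fragment, residues 2-372; quantity: GASC-1 enzyme at 10 nM final in reaction; dosing: single dose; schedule: 30 min demethylation and 1 h detection at room temperature; signal: LANCE TR-FRET, excitation 340 nm, emissions 618 and 671 nm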
T cruzi growth-1 – T. cruzi intracellular proliferation inhibitors, primary screen, cell-based, beta-gal Tulahuen parasites, NIH3T3 host, luminescence | T. cruzi beta-gal in NIH3T3, GalScreen luminescence, 90 h | inhibition, % at 8.34 µM | hit rate 5.9% among 77,000 | AID 624255, 2012;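 active = mean inhibition above about 93%, with at least 55% of replicates each passing it, limit read from the data, passing the limit was not always enough; inconclusive = only one of those two conditions holds; inactive = neither condition holds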
T cruzi growth-2 – T. cruzi intracellular proliferation inhibitors, confirmation, cell-based, NIH3T3 host, beta-gal parasite, luminescence, cherry-pick | shares compounds with T cruzi growth-1 | T. cruzi beta-gal in NIH3T3, GalScreen luminescence, 90 h | inhibition, % at 8.35 µM | hit rate 72% among 5,600;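 active = mean replicate inhibition above about 95% and at least 55% of replicates individually reaching it, limit read from the data; inconclusive = only one of the two criteria is met; inactive = neither criterion is met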
T cruzi growth-3 – inhibitors of intracellular T. cruzi replication, confirmation, NIH3T3 host cells, beta-gal parasites, cherry-pick, set 2. shares compounds with T cruzi growth-1. T. cruzi beta-gal in NIH3T3, GalScreen luminescence, 90 h. inhibition, % at 2.09 µM. hit rate 21% among 5,600;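 active = mean inhibition above about 95%, with at least 55% of replicates also reaching it, limit read from the data; inconclusive = meets just one of the two conditions; inactive = meets neither condition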
NIH3T3 tox – cytotoxicity in mouse NIH/3T3 fibroblasts, confirmation, cytotoxicity control for T. cruzi proliferation inhibitor project, cell-based, cherry-pick, single point; shares compounds with T cruzi growth-1; NIH/3T3 viability, CellTiter-Glo ATP luminescence, 90 h; cytotoxicity (signal decrease), % at 8.35 µM; hit rate 14% among 5,600; AID 651742, 2012;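 active = mean signal decrease across replicates above about 35% based on untreated-well scatter, with enough replicates individually passing, limit read from the data; inconclusive = no rule stated though some were filed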
3T3 cytotox 2 – NIH/3T3 fibroblast cytotoxicity, confirmation, cytotoxicity control, cell-based, cherry-pick, single point, set 2; hit rate 56% among 5,600; NIH/3T3 viability, CellTiter-Glo ATP luminescence, 90 h; shares compounds with T cruzi growth-1; inhibition, % at 24.9 µM;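 active = mean loss of cell viability signal at or above a set limit, and enough replicates individually reaching it; inconclusive = meets only the mean limit or only the replicate share; inactive = meets neither condition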
Numbers stand for hits; . = inactive; ? = inconclusive; / = not tested or not shown; + = active, no number. The entries come from a sample that favours hits as a whole.

SMILES	IDH1 R132H inh	GASC1 inh	T cruzi growth-1	T cruzi growth-2	T cruzi growth-3	NIH3T3 tox	3T3 cytotox 2
COC(=O)[C@H]1[C@H](CO)[C@H]2Cn3c(ccc(-c4ccccc4F)c3=O)[C@@H]1N2CC1CCCC1	/	.	+	.	.	.	45
O=C(Cc1ccccn1)N1CCCCN2[C@H](CO)[C@@H](c3ccc(-c4ccccc4F)cc3)[C@@H]2C1	/	.	.	/	/	/	/
COC(=O)[C@@H]1[C@@H](CO)[C@@H]2Cn3c(ccc(C4=CCCCC4)c3=O)[C@H]1N2CCc1ccccc1	/	.	.	/	/	/	/
O=C(O)[C@H]1[C@H](CO)[C@H]2Cn3c(ccc(-c4cccnc4)c3=O)[C@@H]1N2C(=O)Nc1cc(F)ccc1F	/	.	.	/	/	/	/
OC[C@H]1[C@@H]2c3ccccc3NC[C@@H]2N1Cc1cccnc1	/	.	.	/	/	/	/
COC(=O)[C@@H]1[C@@H](CO)[C@@H]2Cn3c(ccc(-c4ccccc4)c3=O)[C@H]1N2CC1CCCCC1	/	.	.	/	/	/	/
O=C(Cc1ccccn1)N1CCCCN2[C@H](CO)[C@H](c3ccc(-c4ccccc4F)cc3)[C@@H]2C1	/	.	97	109	.	.	.
COc1ccc(C#Cc2ccc([C@H]3[C@H](CO)N4CCCCN(C(=O)Cc5cccnc5)C[C@@H]34)cc2)cc1	/	.	113	106	102	43	105
COC(=O)[C@@H]1[C@@H](CO)[C@@H]2Cn3c(ccc(-c4ccncc4)c3=O)[C@H]1N2S(=O)(=O)c1ccccc1C	/	.	.	/	/	/	/
C[C@@]12N[C@@H](Cc3ccccc31)c1ccccc12	.	/	/	/	/	/	/
OC(c1ccccc1)(c1ccccc1)C1CCNCC1	.	/	/	/	/	/	/
N#CC(C#N)=Cc1cc(O)c(O)c(O)c1	33	/	/	/	/	/	/
COc1ccc(C#Cc2ccc([C@H]3[C@H]4CN(C(=O)Cc5ccncc5)CCCCN4[C@H]3CO)cc2)cc1	/	.	107	98	.	77	98
O=C(Cc1ccccn1)N1CCCCN2[C@@H](CO)[C@@H](c3ccc(-c4ccc(F)cc4)cc3)[C@@H]2C1	/	.	?	.	.	.	41
CC(C)c1cc2c(cc1O)[C@@]1(C)CCCC(C)(C)[C@@H]1CC2	.	/	/	/	/	/	/
O=C(Cc1ccccn1)N1CCCCN2[C@@H](CO)[C@H](c3ccc(-c4ccc(F)cc4)cc3)[C@@H]2C1	/	.	101	?	.	.	34
Cc1ccccc1-c1ccc([C@H]2[C@@H](CO)N3CCCCN(C(=O)Cc4ccccn4)C[C@H]23)cc1	/	.	.	/	/	/	/
O=C(Cc1ccncc1)N1CCCCN2[C@H](C1)[C@H](c1ccc(C#Cc3ccccc3F)cc1)[C@@H]2CO	/	.	.	/	/	/	/
CNc1ccccc1C(=O)O	.	/	/	/	/	/	/
O=C(Cc1ccccn1)N1CCCCN2[C@H](C1)[C@@H](c1ccc(-c3ccc(F)cc3)cc1)[C@@H]2CO	/	.	.	/	/	/	/
COc1ccc(C#Cc2ccc([C@H]3[C@@H](CO)N4CCCCN(C(=O)Cc5ccncc5)C[C@H]34)cc2)cc1	/	.	109	108	.	.	106
O=C(O)[C@@H]1[C@@H](CO)[C@@H]2Cn3c(ccc(C4=CCCCC4)c3=O)[C@H]1N2CCc1ccccc1	/	.	164	.	.	.	46
COc1ccc(-c2ccc([C@@H]3[C@@H](CO)N4CCCCN(C(=O)Cc5ccccc5)C[C@@H]34)cc2)cc1	/	.	.	/	/	/	/
COc1ccc(C#Cc2ccc([C@H]3[C@@H](CO)N4CCCCN(C(=O)Cc5ccncc5)C[C@@H]34)cc2)cc1	/	.	108	105	.	41	64
CCCN(CCC)C1CCc2cccc(O)c2C1 (stereo not given)	.	/	/	/	/	/	/
SMILES	IDH1 R132H inh	GASC1 inh	T cruzi growth-1	T cruzi growth-2	T cruzi growth-3	NIH3T3 tox	3T3 cytotox 2
COc1ccc(C#Cc2ccc([C@H]3[C@@H](CO)N4CCCCN(C(=O)Cc5cccnc5)C[C@@H]34)cc2)cc1	/	.	125	99	103	36	86
O=C(O)[C@@H]1[C@@H](CO)[C@@H]2Cn3c(ccc(-c4ccccc4)c3=O)[C@H]1N2CC1CCCCC1	/	.	97	.	.	.	.
COC(=O)[C@@H]1[C@@H](CO)[C@@H]2Cn3c(ccc(-c4ccccc4)c3=O)[C@H]1N2CC1CCCC1	/	.	/	/	/	/	/
COc1cccc(-c2ccc([C@@H]3[C@H]4CN(C(=O)Cc5ccncc5)CCCCN4[C@H]3CO)cc2)c1	/	.	114	.	.	.	.
O=C(Cc1ccccn1)N1CCCCN2[C@H](C1)[C@H](c1ccc(-c3ccc(F)cc3)cc1)[C@@H]2CO	/	.	.	/	/	/	/
COC(C/C=C/C=C/CC/C=C\CC(C)/C=C\C(=C/C(=O)O)CC(=O)O)/C(C)=C\C=C(/C)C(=O)O (stereo not given)	.	/	/	/	/	/	/
COc1ccc(C#Cc2ccc([C@@H]3[C@H]4CN(C(=O)Cc5cccnc5)CCCCN4[C@H]3CO)cc2)cc1	/	.	99	104	.	.	106
O=C(Cc1cccnc1)N1CCCCN2[C@H](CO)[C@@H](c3ccc(C#CC4(O)CCCC4)cc3)[C@@H]2C1	/	.	.	/	/	/	/
COc1ccc(C#Cc2ccc([C@H]3[C@@H](CO)N4CCCCN(C(=O)Cc5cccnc5)C[C@H]34)cc2)cc1	/	.	115	102	.	46	103
COc1ccc(C#Cc2ccc([C@H]3[C@H]4CN(C(=O)Cc5cccnc5)CCCCN4[C@H]3CO)cc2)cc1	/	.	104	104	.	.	99
C/C=C/c1ccc(C2[C@H]3CNC[C@@H]2N3Cc2ccccn2)cc1 (stereo not given in full)	/	.	/	/	/	/	/
O=C1C=C2C=C[C@@H]3C[C@@]2(O1)[C@H]1CCCCN31	.	/	/	/	/	/	/
Cc1ccccc1-c1ccc([C@@H]2[C@H](CO)N3CCCCN(C(=O)Cc4ccccn4)C[C@@H]23)cc1	/	.	?	.	.	.	65
COc1ccc(-c2ccc([C@@H]3[C@H]4CN(C(=O)Cc5ccccc5)CCCCN4[C@H]3CO)cc2)cc1	/	.	.	/	/	/	/
COc1ccc(C#Cc2ccc([C@@H]3[C@@H](CO)N4CCCCN(C(=O)Cc5cccnc5)C[C@@H]34)cc2)cc1	/	.	108	113	.	.	103
C/C=C/c1ccc(C2[C@H]3CNC[C@@H]2N3CC2CCCCC2)cc1 (stereo not given in full)	/	.	/	/	/	/	/
C[C@]12CC[C@@H](O)C[C@@H]1CC[C@@H]1[C@@H]2CC[C@]2(C)[C@@H](C(=O)CO)CC[C@@H]12	.	/	/	/	/	/	/
N#CC(C#N)=Cc1ccc(O)cc1	.	/	/	/	/	/	/
